The subject of assay [1] is Mycobacterium tuberculosis. Put plainly: Antimycobacterial activity against Mycobacterium tuberculosis H37Rv. Type of assay: functional.
Assay [2] is described as follows: microbe, parasite or virus in culture. Type of assay: functional, Mycobacterium bovis BCG str. Tokyo 172. The conditions noted are these: Mycobacterium tuberculosis variant bovis BCG.
The test system of assay [3] is Mycolicibacterium smegmatis. Put plainly: microbe, parasite or virus in culture. The assay is classed as functional. The following applies: JATA 64.01.
Assay [4] in a line: microbe, parasite or virus in culture. Type of assay: functional, Mycobacterium avium subsp. hominissuis. The conditions noted are these: Mycobacterium avium, 104.
In assay [5] the test system is Mycobacterium avium. The assay is described as follows: microbe, parasite or virus in culture. The conditions noted are these: ATCC 2529. Type of assay: functional, Mycobacterium avium subsp. avium ATCC 25291.
The test system of assay [6] is Staphylococcus aureus. The assay is described as follows: Antimicrobial activity against Staphylococcus aureus. Type of assay: functional.
The test system of assay [7] is Staphylococcus aureus. The assay is described as follows: microbe, parasite or virus in culture. The assay is classed as functional. The conditions noted are these: 873.
For assay [8], the system named is Escherichia coli. Put plainly: Antimicrobial activity against Escherichia coli DH5alpha. The assay is classed as functional. The following applies: DH5[alpha].
The subject of assay [9] is Staphylococcus aureus. The assay is described as follows: Antimicrobial activity against drug-sensitive Staphylococcus aureus 209PJC-1. Type of assay: functional.
Assay [10] concerns Staphylococcus aureus. The assay is described as follows: Antimicrobial activity against drug-sensitive Staphylococcus aureus RN4220. The assay is classed as functional.
Assay [11] deals with Staphylococcus aureus. The assay is described as follows: Antimicrobial activity against methicillin-resistant Staphylococcus aureus MF490. Type of assay: functional.
Assay [12] concerns Enterococcus faecalis. The assay is described as follows: Antimicrobial activity against AGs-resistant Enterococcus faecalis ATCC 19433. Type of assay: functional.
Assay [13] has as its system Enterococcus faecalis. The assay is described as follows: Antimicrobial activity against AGs-resistant Enterococcus faecalis ATCC 19434. The assay is classed as functional.
The subject of assay [14] is Escherichia coli. Put plainly: Antimicrobial activity against drug-sensitive Escherichia coli JM109. Type of assay: functional.
For assay [15], the system named is Klebsiella pneumoniae. The assay is described as follows: Antibacterial activity against […] Klebsiella pneumoniae ATCC BAA-1705. Type of assay: functional.
The subject of assay [16] is Pseudomonas aeruginosa. Put plainly: Antibacterial activity against drug-sensitive Pseudomonas aeruginosa PAO1. Type of assay: functional.
Assay [17] deals with Mycobacterium tuberculosis. Put plainly: Antimycobacterial activity against drug-sensitive Mycobacterium tuberculosis isolate 1. The assay is classed as functional.
Assay [18] deals with Mycobacterium tuberculosis. The assay is described as follows: Antimycobacterial activity against drug-sensitive Mycobacterium tuberculosis isolate 2. Type of assay: functional. The procedure, abridged: (§1)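 MIC by broth dilution in Middlebrook 7H9 broth supplemented with albumin, dextrose and catalase.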
For assay [19], the system named is Mycobacterium tuberculosis. The assay is described as follows: Antimycobacterial activity against drug-sensitive Mycobacterium tuberculosis isolate 3. The assay is classed as functional. A digest of the protocol:
as §1

Assay [20] relates to Mycobacterium tuberculosis. The assay is described as follows: Antimycobacterial activity against drug-sensitive Mycobacterium tuberculosis isolate 4. Type of assay: functional. The procedure, abridged: as §1
Assay [21] concerns Mycobacterium tuberculosis. Put plainly: Antimycobacterial activity against drug-sensitive Mycobacterium tuberculosis isolate 5. Type of assay: functional. The procedure, abridged:
as §1

The test system of assay [22] is Mycobacterium tuberculosis. Put plainly: Antimycobacterial activity against drug-sensitive Mycobacterium tuberculosis isolate 6. Type of assay: functional. A digest of the protocol:
as §1

Assay [23] concerns Mycobacterium tuberculosis. The assay is described as follows: Antimycobacterial activity against drug-sensitive Mycobacterium tuberculosis isolate 7. The assay is classed as functional. A digest of the protocol:
as §1

Assay [24] has as its system Mycobacterium tuberculosis. The assay is described as follows: Antimycobacterial activity against drug-sensitive Mycobacterium tuberculosis isolate 8. The assay is classed as functional. The procedure, abridged:
as §1

Assay [25] has as its system Mycobacterium tuberculosis. The assay is described as follows: Antimycobacterial activity against drug-sensitive Mycobacterium tuberculosis isolate 9. The assay is classed as functional. A digest of the protocol:
as §1

Assay [26] has as its system Mycobacterium tuberculosis. The assay is described as follows: Antimycobacterial activity against drug-sensitive Mycobacterium tuberculosis isolate 10. Type of assay: functional. A digest of the protocol: as §1
Assay [27] has as its system Mycobacterium tuberculosis. The assay is described as follows: Antimycobacterial activity against drug-sensitive Mycobacterium tuberculosis isolate 11. Type of assay: functional. The procedure, abridged:
as §1

For assay [28], the system named is Mycobacterium tuberculosis. Put plainly: Antimycobacterial activity against drug-sensitive Mycobacterium tuberculosis isolate 12. Type of assay: functional. The procedure, abridged: as §1
The test system of assay [29] is Mycobacterium tuberculosis. The assay is described as follows: Antimycobacterial activity against drug-sensitive Mycobacterium tuberculosis isolate 13. The assay is classed as functional. The procedure, abridged:
as §1

For assay [30], the system named is Mycobacterium tuberculosis. The assay is described as follows: Antimycobacterial activity against drug-sensitive Mycobacterium tuberculosis isolate 14. Type of assay: functional. A digest of the protocol: as §1
Assay [31] relates to Mycobacterium tuberculosis. The assay is described as follows: Antimycobacterial activity against drug-sensitive Mycobacterium tuberculosis isolate 15. The assay is classed as functional. A digest of the protocol:
as §1

In assay [32] the test system is Mycobacterium tuberculosis. Put plainly: Antimycobacterial activity against drug-sensitive Mycobacterium tuberculosis isolate 16. The assay is classed as functional. The procedure, abridged:
as §1

Assay [33] deals with Mycobacterium tuberculosis. The assay is described as follows: Antimycobacterial activity against drug-sensitive Mycobacterium tuberculosis isolate 17. Type of assay: functional. The procedure, abridged:
as §1

Assay [34] has as its system Mycobacterium tuberculosis. The assay is described as follows: Antimycobacterial activity against drug-sensitive Mycobacterium tuberculosis isolate 18. The assay is classed as functional. The procedure, abridged: as §1
The test system of assay [35] is Mycobacterium tuberculosis. The assay is described as follows: Antimycobacterial activity against drug-sensitive Mycobacterium tuberculosis isolate 19. The assay is classed as functional. The procedure, abridged: as §1
For assay [36], the system named is Mycobacterium tuberculosis. Put plainly: Antimycobacterial activity against drug-sensitive Mycobacterium tuberculosis isolate 20. The assay is classed as functional. A digest of the protocol:
as §1

Converted amounts (≈) assume the structure as drawn. A value given as a limit tells only on which side of the number the result lay.

For `S=C([S-])N(c1c[nH]cn1)c1c[nH]cn1.[Na+]`, the MIC in [1] was 6.25 µg/mL; in [2], 12.5 µg/mL; in assay [3], greater than 100 µg/mL.
For the compound `CC(=O)N[C@@H]1[C@@H](O)[C@H](O)[C@@H](CO)O[C@H]1SC(=S)N1CCCC1`, the MIC is 6.25 µg/mL (≈ 17.8 µM) in [1]; 12.5 µg/mL (≈ 35.7 µM) in assay [2]; 100 µg/mL (≈ 285 µM) in assay [4]; 50 µg/mL (≈ 143 µM) in [5]; greater than 100 µg/mL in [6]; greater than 100 µg/mL in [7]. The MIC in assay [8] was greater than 100 µg/mL; in [9], greater than 128 µg/mL; in assay [10], greater than 128 µg/mL; in assay [11], greater than 128 µg/mL; in assay [12] it was greater than 128 µg/mL; in assay [13], greater than 128 µg/mL. The MIC in [14] is greater than 128 µg/mL; in assay [15], greater than 128 µg/mL; in assay [16] it was greater than 128 µg/mL; in [17], 6.25 µg/mL (≈ 17.8 µM); in assay [18] it was 6.25 µg/mL (≈ 17.8 µM); in assay [19], 6.25 µg/mL (≈ 17.8 µM). Besides, the MIC amounted to 6.25 µg/mL (≈ 17.8 µM) in [20]; 6.25 µg/mL (≈ 17.8 µM) in assay [21]; 6.25 µg/mL (≈ 17.8 µM) in assay [22]; 12.5 µg/mL (≈ 35.7 µM) in assay [23]; 12.5 µg/mL (≈ 35.7 µM) in assay [24]; 6.25 µg/mL (≈ 17.8 µM) in assay [25]. The MIC is 6.25 µg/mL (≈ 17.8 µM) in assay [26]; 6.25 µg/mL (≈ 17.8 µM) in [27]; 6.25 µg/mL (≈ 17.8 µM) in assay [28]; 12.5 µg/mL (≈ 35.7 µM) in assay [29]; 6.25 µg/mL (≈ 17.8 µM) in assay [30]; 6.25 µg/mL (≈ 17.8 µM) in assay [31]. Further, the MIC in [32] is 6.25 µg/mL (≈ 17.8 µM); in assay [33], 6.25 µg/mL (≈ 17.8 µM); in assay [34], 6.25 µg/mL (≈ 17.8 µM); in assay [35] it was 6.25 µg/mL (≈ 17.8 µM); in [36], 12.5 µg/mL (≈ 35.7 µM).
In turn, `CCC(=O)N[C@@H]1[C@@H](O)[C@H](O)[C@@H](CO)O[C@H]1SC(=S)N(C)C` had an MIC in assay [1] of 50 µg/mL (≈ 148 µM).
In the case of `CN(C)C(=S)S[C@@H]1O[C@H](CO)[C@@H](O)[C@H](O)[C@H]1NC(=O)C1CC1`, the MIC in [1] amounted to 50 µg/mL (≈ 143 µM).
On the same count and under the same terms, in the case of `CN(C)C(=S)S[C@@H]1O[C@H](CO)[C@@H](O)[C@H](O)[C@H]1NC(=O)c1ccccc1` it was 100 µg/mL (≈ 259 µM); in that of `CCCCCCCCCCCCCCCCCC(=O)N[C@@H]1[C@@H](O)[C@H](O)[C@@H](CO)O[C@H]1SC(=S)N(C)C`, 100 µg/mL (≈ 182 µM).
On the same count and under the same terms, in the case of `CN(C)C(=S)S[C@@H]1O[C@H](CO)[C@@H](O)[C@H](O)[C@H]1N` it was 50 µg/mL (≈ 177 µM).
Turning to `CC(=O)N[C@@H]1[C@@H](O)[C@H](O)[C@@H](CO)O[C@H]1SC(=S)N(C)C`, the MIC was 25 µg/mL (≈ 77.1 µM) in assay [1]; 31.3 µg/mL (≈ 96.5 µM) in [2]; greater than 100 µg/mL in assay [4]; greater than 100 µg/mL in [5]; greater than 100 µg/mL in assay [6]; greater than 100 µg/mL in assay [7]. In assay [8], the MIC was greater than 100 µg/mL.
In the case of `NCC[C@H](O)C(=O)N[C@@H]1C[C@H](N)[C@@H](O[C@H]2O[C@H](CN)[C@@H](O)[C@H](O)[C@H]2O)[C@H](O)[C@H]1O[C@H]1O[C@H](CO)[C@@H](O)[C@H](N)[C@H]1O` [AMIKACIN], the MIC is 0.5 µg/mL (≈ 0.854 µM) in [9]; 4 µg/mL (≈ 6.83 µM) in assay [10]; greater than 128 µg/mL in assay [11]; greater than 128 µg/mL in [12]; 32 µg/mL (≈ 54.6 µM) in [13]; 0.5 µg/mL (≈ 0.854 µM) in [14]. For the same compound, the MIC in [15] is 32 µg/mL (≈ 54.6 µM); in assay [16] it was 2 µg/mL (≈ 3.42 µM).
With `CC1(C)S[C@@H]2[C@H](NC(=O)[C@H](N)c3ccccc3)C(=O)N2[C@H]1C(=O)O` [AMPICILLIN], the MIC in assay [1] is 12.5 µg/mL (≈ 35.8 µM); in [2], 12.5 µg/mL (≈ 35.8 µM); in assay [6], 50 µg/mL (≈ 143 µM); in assay [7] it was greater than 100 µg/mL; in assay [8], greater than 100 µg/mL.
On to `O=C(O)c1cn(C2CC2)c2cc(N3CCNCC3)c(F)cc2c1=O` [CIPROFLOXACIN], for which the MIC in assay [1] came out at 0.39 µg/mL (≈ 1.18 µM); in assay [2], 0.1 µg/mL (≈ 0.302 µM); in assay [4], 0.39 µg/mL (≈ 1.18 µM); in [5] it was 1.56 µg/mL (≈ 4.71 µM); in [6] it was 0.2 µg/mL (≈ 0.604 µM).
